OX1R antag-1 – blocks the human orexin 1 receptor | OX1R-expressing cells, FRET antagonist read-out | 1.8% of 330,000 active | inhibition, % at 6.6 µM | O43613 | AID 485270; in the data active = inhibition mostly above about 38%, no sharp cut-off; inactive = mostly below about 40%;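 also: 0% = agonist challenge alone and 100% = reference antagonist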
Target sequence (O43613 whole entry, looked up): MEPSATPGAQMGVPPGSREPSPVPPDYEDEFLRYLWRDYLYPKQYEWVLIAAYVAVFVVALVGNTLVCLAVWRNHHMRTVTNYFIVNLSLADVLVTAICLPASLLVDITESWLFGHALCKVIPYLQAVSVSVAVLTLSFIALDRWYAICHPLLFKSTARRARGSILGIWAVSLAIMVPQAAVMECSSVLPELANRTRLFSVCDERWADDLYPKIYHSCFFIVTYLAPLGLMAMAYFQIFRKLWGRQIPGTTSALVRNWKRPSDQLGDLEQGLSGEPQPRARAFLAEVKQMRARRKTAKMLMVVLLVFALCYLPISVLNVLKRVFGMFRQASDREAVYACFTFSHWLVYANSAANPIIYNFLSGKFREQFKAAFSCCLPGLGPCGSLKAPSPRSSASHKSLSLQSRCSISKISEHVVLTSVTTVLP
CHO parental Ca – counter-screen for OX1R antagonists: effect in parental CHO cells; parental CHO-K1, ATP-induced calcium, Fluo-8 fluorescence; inhibition, % at 5.6 µM; 0.63% of 330,000 active; AID 463079;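 active = inhibition above that plate's mean sample inhibition plus 3 SD, cut at about 26% in these data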;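 also: 0% = ATP-challenged DMSO wells and 100% = DMSO wells without ATP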
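Material – parental CHO cells · Reagent – ATP stimulus · Compound – single nominal dose of 5.6 µM per compound · Detection – Fluo-8 fluorescence · Read-out basis – percent inhibition of calcium signal · Controls – ATP-challenged DMSO wells low, unchallenged DMSO wells high · Repeats – no replicates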
TAAR1 antagonist – antagonists of human TAAR1 | Q96RJ0 | inhibition, % at 3 µM | AID 624466 | CHO RD-HGA16 TAAR1, Fluo-8 calcium fluorescence, antagonist | 1.5% of 360,000 active;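 active = inhibition above a per-plate cutoff, the mean inhibition of test compounds on that plate plus 3 SD, cut at about 49% in these data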;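 also: 0% = DMSO plus EC80 beta-PEA response and 100% = DMSO alone without agonist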
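Test system: CHO RD-HGA16 cells bearing hTAAR1 | Reagent: β-PEA, EC80 | Compound dosing: 3 µM, single point | Schedule: Dye loading 75 min at 37 °C, then 30 min room temperature | Signal: Calcium fluorescence with Fluo-8 | Evaluation: Percent inhibition of PEA-evoked calcium signal, max/basal emission ratio | Control set: DMSO-only wells and EC80 β-PEA-stimulated wells | Repeats: Singlicate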
GPR7 antagonist – antagonists of human GPR7 (neuropeptides B/W receptor 1); inhibition, % at 4.4 µM; P48145; 1.1% of 290,000 active; GPR7-expressing cells, fluorescence antagonist assay; in the data active = inhibition above about 16%, passing the limit was not always enough;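 also: cells stimulated with the agonist NPW; 0% = agonist with vehicle and 100% = vehicle without agonist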
TAAR1 ag – agonists of human TAAR1; CHO RD-HGA16 TAAR1, Fluo-8 calcium fluorescence; vehicle wells 0%, saturating PEA agonist 100%; activation, % at 3 µM; 0.99% of 360,000 active;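 active = activation above the mean activation of all test compounds in the run plus 3 SD, cut at about 38% in these data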
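Benchmarks: low control DMSO, high control PEA (EC100); System: CHO RD-HGA16 cells carrying human TAAR1 plus Gα16; Detection: Fluo-8 fluorescence, 5 s baseline then 140 s kinetic read; Schedule: 17-24 h plating, Fluo-8 75 min 37 °C, 30 min RT; Read-out basis: % activation from peak over basal fluorescence ratio, DMSO-to-PEA scaled.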
OX1R antag-2 – human HCRTR1 antagonism; 0.43% of 330,000 active; inhibition, % at 5 µM; O43613; CHO/OX1R cells, Fluo-8 calcium fluorescence, orexin A;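 active = inhibition above its plate's threshold, mean inhibition of all tested compounds on the plate plus 3 SD, cut at about 37% in these data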;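 also: 0% = orexin A challenge wells and 100% = SB-334867-A antagonist wells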
Active calls of the source: *. Sampled rows, rich in hits. Any-hit rate of the full collection: about 4.5%.

CC(=O)Nc1ccc(CNc2nc3cc(-c4ccc(F)cc4)sc3c(=O)n2C)cc1 was read as TAAR1 antagonist 27 and TAAR1 ag 13.
For CCc1nnc(N/N=C/c2ccc(N3CCC(C)CC3)c([N+](=O)[O-])c2)n1N the results were OX1R antag-1 60*, CHO parental Ca -9, TAAR1 antagonist 1, GPR7 antagonist -12, TAAR1 ag -2 and OX1R antag-2 -2.
For O=C(O)CC(C(=O)Nc1ccc(Cl)c(Cl)c1)C1CCCO1 (centres undefined) the results were OX1R antag-1 10, CHO parental Ca -4, TAAR1 antagonist 7, GPR7 antagonist 9, TAAR1 ag 11 and OX1R antag-2 -7.
For C[C@@H]1COc2cccc(N(C)CCO)c2S(=O)(=O)N1 the results were TAAR1 antagonist -7 and TAAR1 ag 3.
Screening CC(C)Cn1c(N)c(C(=O)COC(=O)[C@@H]2CCCN2C(=O)c2cccs2)c(=O)n(C)c1=O returned OX1R antag-1 13, CHO parental Ca 2, TAAR1 antagonist 33, GPR7 antagonist -15, TAAR1 ag 16 and OX1R antag-2 -37.
COc1ccccc1-c1nnc2sc(-c3cc4ccccc4o3)nn12 was read as OX1R antag-1 12, CHO parental Ca 1, TAAR1 antagonist -15, GPR7 antagonist 18*, TAAR1 ag 0 and OX1R antag-2 -9.
For CC(C)N(C(=NCc1ccccc1)NC(=O)c1ccccc1)C(C)C the results were OX1R antag-1 12, CHO parental Ca -13, TAAR1 antagonist 4, TAAR1 ag 23 and OX1R antag-2 -9.
`O=C(CCNS(=O)(=O)c1ccc2nsnc2c1)N1CCN(c2ccncc2)CC1` gave OX1R antag-1 51*, CHO parental Ca -8, TAAR1 antagonist -2, TAAR1 ag 9 and OX1R antag-2 2.
Screening COc1cccc2c(=O)cc(C)n(CC(=O)Nc3ccc(C)c(C)c3)c12 returned OX1R antag-1 49*, CHO parental Ca 47*, TAAR1 antagonist 3, GPR7 antagonist 15, TAAR1 ag 8 and OX1R antag-2 -1.
COc1cccc(S(=O)(=O)Nc2ccc3c(c2)C(=O)N(C)C[C@H](OC)[C@H](C)CN[C@@H](C)CO3)c1 was read as TAAR1 antagonist -18 and TAAR1 ag 0.
`Fc1ccc(NC(=S)N2CCCN(c3ccc(C(F)(F)F)cn3)CC2)c(F)c1` gave OX1R antag-1 16, CHO parental Ca 22, TAAR1 antagonist -7, GPR7 antagonist 10, TAAR1 ag 3 and OX1R antag-2 57*.
O=c1oc2ccccc2c(O)c1/C=C1\C=Nc2ccccc21 was read as OX1R antag-1 73*, CHO parental Ca 8, TAAR1 antagonist -7, GPR7 antagonist -8, TAAR1 ag 15 and OX1R antag-2 -19.
`Cc1ccc(NC(=O)CCC(=O)N/N=C/c2ccccc2O)cc1` gave OX1R antag-1 3, CHO parental Ca 4, TAAR1 antagonist -2, GPR7 antagonist 7, TAAR1 ag 38* and OX1R antag-2 -26.
For CNc1nc(-c2ccc3c(c2)CCN3C(=O)c2ccccc2F)cs1 the results were TAAR1 antagonist 53*, GPR7 antagonist -2 and TAAR1 ag 2.
CN1CCCCC(NC(=O)c2c(F)cccc2F)C1=O (centres undefined) was read as TAAR1 antagonist -5 and TAAR1 ag 2.
COc1cc(-c2csc(N3CCOCC3)n2)cc(OC)c1OC was read as OX1R antag-1 22, CHO parental Ca -10, TAAR1 antagonist 9, GPR7 antagonist 2, TAAR1 ag 6 and OX1R antag-2 -20.
COC(=O)C1=C(C)N(Cc2ccc(Br)cc2)C(=S)NC1c1cccc(OC)c1 (centres undefined) was read as TAAR1 antagonist 33 and TAAR1 ag 0.
CCc1nc(N)nc(N)c1-c1ccc(N(C)Cc2ccccc2)c([N+](=O)[O-])c1 was read as TAAR1 antagonist 76* and TAAR1 ag 39*.
`C=CCN(C(=O)c1csnn1)C(C(=O)NC1CCCC1)c1ccc(Cl)cc1` (centres undefined) gave OX1R antag-1 69*, CHO parental Ca -15, TAAR1 antagonist -5, GPR7 antagonist -2, TAAR1 ag -3 and OX1R antag-2 -18.
`CCOc1ccc(NS(=O)(=O)c2ccc(C(=O)N3CCCCCC3)cc2)cc1` gave OX1R antag-1 27, CHO parental Ca -1, TAAR1 antagonist 29, TAAR1 ag 47* and OX1R antag-2 2.
`CC1(c2nnc(-c3ccc(F)cc3)o2)CC(c2c(Cl)cccc2Cl)=NO1` (centres undefined) gave OX1R antag-1 43, CHO parental Ca -26, TAAR1 antagonist 47, TAAR1 ag 5 and OX1R antag-2 -24.
`CCOC(=O)NC1c2ccccc2Oc2ccccc21` gave OX1R antag-1 4, CHO parental Ca 70*, TAAR1 antagonist -28, GPR7 antagonist -1, TAAR1 ag -1 and OX1R antag-2 -4.
For N/C(=N\OC(=O)Oc1ccccc1)c1ccc([N+](=O)[O-])cc1 the results were OX1R antag-1 67*, CHO parental Ca 4, TAAR1 antagonist 0, GPR7 antagonist 0, TAAR1 ag 2 and OX1R antag-2 -7.
`O=C(OCC(=O)N1CCCc2ccccc21)c1cc(Br)ccc1O` gave OX1R antag-1 5, CHO parental Ca -8, TAAR1 antagonist -17, TAAR1 ag -1 and OX1R antag-2 -24.
Screening CN1CCN(C(=O)c2cc3c(c(-c4cccc(-c5cc6ccccc6o5)c4)n2)[C@H](CCO)N(S(=O)C(C)(C)C)C3)CC1 (some centres undefined) returned TAAR1 antagonist 50* and TAAR1 ag 21.
`COc1ccc([C@H]2CC(=O)C=C(c3cccc(C(C)C)c3)C2)cc1OC` gave OX1R antag-1 6, CHO parental Ca 24, TAAR1 antagonist 66*, TAAR1 ag 5 and OX1R antag-2 48*.
O=C(Nc1nc(-c2cccs2)c(C(=O)C(F)(F)F)s1)c1ccccc1 was read as OX1R antag-1 60*, CHO parental Ca -6, TAAR1 antagonist 34, GPR7 antagonist -4, TAAR1 ag 0 and OX1R antag-2 -26.
`Cc1ccc(NC(=S)NC(=O)c2cncc(Br)c2)cc1Cl` gave OX1R antag-1 0, CHO parental Ca -6, TAAR1 antagonist -28, TAAR1 ag 1 and OX1R antag-2 -16.

Screening data deposited in PubChem BioAssay by The Scripps Research Institute Molecular Screening Center.
